Results reported in PMC3985758 (ACS Chemical Biology, 2014).

Key:
[1] = system: MCF7 cells; details: cited from earlier work
[2] = system: MCF7; assay: Concentration-response proliferation assay, colloidal vs monomeric formulation; format: cell-based
Method in brief: (§1)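 Cells seeded at 10,000 cells/cm2 and left to adhere overnight, then dosed in RPMI 1640 with 10% charcoal-stripped FBS. Colloidal formulation: DMSO stock diluted 1000-fold into medium (0.1% DMSO). Monomeric formulation: stock diluted 10-fold in DMSO, then into medium giving 1% DMSO and 0.025% v/v polysorbate 80. Vehicle controls made the same way. Medium refreshed every 12 h over 72 h; cells washed; proliferation by MTS or DAPI nuclei counts, relative to untreated.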

[3] = system: BT474; assay: as above; format: cell-based
Method in brief: as §1

[4] = system: MDA-MB-231 cells; assay: Concentration-response proliferation assay; format: cell-based
Method in brief: as §1

[5] = known aggregators; not among compounds measured by DLS here; cited from earlier work
[6] = system: T47D ductal carcinoma cell line; assay: Concentration-response proliferation assay, colloidal vs monomeric formulation; format: cell-based
Method in brief: as §1

SMILES: O=c1c(-c2ccc(O)cc2)coc2cc(O)cc(O)c12 [Genistein]
- concentration of maximum activity of bell-shaped curve [1]: 50 µM

SMILES: C[C@]12CC[C@@H]3c4ccc(O)cc4C[C@@H](CCCCCCCCC[S+]([O-])CCCC(F)(F)C(F)(F)F)[C@H]3[C@@H]1CC[C@@H]2O (stereo partly drawn) [Fulvestrant]
- concentration at which loss of activity is observed [2]: ≥ 1 µM
- concentration at which loss of activity is observed [3]: ≥ 1 µM

SMILES: CNC(=O)c1cc(Oc2ccc(NC(=O)Nc3ccc(Cl)c(C(F)(F)F)c3)cc2)ccn1 [Sorafenib, sorafenib]
- inhibition of cell proliferation ([4]; 10 μM, colloidal formulation (0.1% DMSO, no UP 80), 72 h): almost entirely eliminated
- inhibition at 10 µM ([4]; Homo sapiens, MDA-MB-231, 72 h, read-out: inhibition of proliferation): ~90%
- concentration at which loss of activity is observed ([4]; colloidal formulation, MDA-MB-231): ≥ 10 µM
- CAC (critical aggregation concentration) [5]: 3.5 µM

SMILES: C[C@@H](Oc1cc(-c2cnn(C3CCNCC3)c2)cnc1N)c1c(Cl)ccc(F)c1Cl [Crizotinib, crizotinib]
- concentration at which antiproliferative activity is lost [6]: 10 µM
- CAC (critical aggregation concentration) [5]: 19.3 µM
